ChEMBL document CHEMBL3774312, “5-Substituted 3-isopropyl-7-[4-(2-pyridyl)benzyl]amino-1(2)H-pyrazolo[4,3-d]pyrimidines with anti-proliferative activity as potent and selective inhibitors of cyclin-dependent kinases” (Eur J Med Chem, 2016)
Calls of active or inactive are those of the source. The calls are words filed in the database; no cut-off is given here.

Legend:
[1] = biological target: Cyclin-dependent kinase 2 (Homo sapiens) (UniProt P24941); experiment: Inhibition of CDK2 in human G361 cells assessed as reduction in phosphorylation of RNA polymerase 2 at C-terminus at 0.1 to 1 uM incubated for 24 hrs by immunoblotting analysis; format: cell-based; settings: G-361
Outline: (§1)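 Treated G361 cells were lysed in Laemmli buffer, run on SDS-PAGE and blotted to nitrocellulose. Blots were probed overnight with antibodies to RNA polymerase II phosphorylated at S5 and S2, and to total RNA polymerase II (ARNA-3). Peroxidase secondaries were then applied and signal was detected by ECL with a CCD camera.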

[2] = biological target: Cyclin-dependent kinase 1 (Homo sapiens, UniProt P06493); experiment: Inhibition of CDK1 (unknown origin)
MCF7 [3] = experiment: Cell cycle arrest in BrdU pulse-labelled human MCF7 cells assessed as accumulation at late G2/M phase at 8 to 250 nM after 24 hrs by propidium iodide staining based flow cytometry; format: functional
[4] = biological target: AMP-activated protein kinase, AMPK (Homo sapiens) (UniProt P54646+O43741+P54619+Q9UGJ0+Q9Y478+Q13131+Q9UGI9); experiment: Inhibition of recombinant human AMPK assessed as residual activity at 1 uM relative to control; format: protein-complex assay
[5] = biological target: Serine/threonine-protein kinase Chk2 (Homo sapiens) (UniProt O96017); experiment: Inhibition of recombinant CHK2 (unknown origin) assessed as residual activity at 1 uM relative to control
Chain of Serine/threonine-protein kinase Chk2 (Homo sapiens) (O96017 whole entry): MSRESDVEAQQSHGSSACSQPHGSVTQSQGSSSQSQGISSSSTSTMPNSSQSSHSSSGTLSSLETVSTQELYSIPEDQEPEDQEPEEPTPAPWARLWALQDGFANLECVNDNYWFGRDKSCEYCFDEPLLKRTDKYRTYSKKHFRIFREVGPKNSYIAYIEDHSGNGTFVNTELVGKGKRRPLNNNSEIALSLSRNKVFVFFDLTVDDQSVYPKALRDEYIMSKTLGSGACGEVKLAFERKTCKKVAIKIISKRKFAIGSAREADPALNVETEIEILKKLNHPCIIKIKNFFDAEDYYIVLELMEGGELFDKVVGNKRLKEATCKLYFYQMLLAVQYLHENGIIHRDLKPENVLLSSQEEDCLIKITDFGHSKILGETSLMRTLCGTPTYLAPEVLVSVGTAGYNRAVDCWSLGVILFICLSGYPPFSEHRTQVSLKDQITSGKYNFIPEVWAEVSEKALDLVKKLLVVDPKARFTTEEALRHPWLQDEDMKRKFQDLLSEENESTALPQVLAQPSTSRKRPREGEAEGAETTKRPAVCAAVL

MCF7 [6] = experiment: Cytotoxicity against human MCF7 cells assessed as reduction in cell viability after 72 hrs by calcein AM staining based fluorescence assay; format: functional
Outline: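 Cells were grown in DMEM with 10% FBS, penicillin and streptomycin at 37 °C in 5% CO2. Three doses were tested in triplicate for 72 h.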

[7] = (§2) Cytotoxicity against human HCT116 cells assessed as reduction in cell viability after 72 hrs by calcein AM staining based fluorescence assay; format: functional; settings: HCT-116, 72 h
Outline: (§3)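 Cells were grown in DMEM with 10% FBS, penicillin and streptomycin at 37 °C in 5% CO2. Three doses were tested in triplicate for 72 h. Live cells were read by Calcein AM fluorescence at 485/538 nm.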

HCT-116 = experiment: as §2; format: functional; outline: as §3
MCF7 [8] = experiment: Cell cycle arrest in BrdU pulse-labelled human MCF7 cells assessed as decrease in cells at S phase at 8 to 250 nM after 24 hrs by propidium iodide staining based flow cytometry; format: functional
MCF7 [9] = experiment: Cell cycle arrest in BrdU pulse-labelled human MCF7 cells assessed as accumulation at subG1 phase at 8 to 250 nM after 24 hrs by propidium iodide staining based flow cytometry; format: functional
G-361 [10] = experiment: Induction of apoptosis in human G361 cells assessed as caspase7 activation using Ac-DEVD-AMC as substrate at IC50 preincubated for 24 hrs followed by substrate addition measured after 3 hrs by fluorescence assay; format: functional, cell-based
G-361 [11] = experiment: Induction of apoptosis in human G361 cells assessed as caspase7 activation using Ac-DEVD-AMC as substrate at 5 times IC50 preincubated for 24 hrs followed by substrate addition measured after 3 hrs by fluorescence assay; format: functional, cell-based
[12] = biological target: Cyclin-dependent kinase 2 (Homo sapiens) (UniProt P24941); experiment: Inhibition of CDK2 in human G361 cells assessed as reduction in phosphorylation of RNA polymerase 2 at C-terminus at 1 uM incubated for 0.5 to 24 hrs by immunoblotting analysis; format: cell-based; settings: G-361; outline: as §1
[13] = biological target: Dual specificity protein kinase TTK (Homo sapiens) (UniProt P33981); experiment: Inhibition of recombinant TTK (unknown origin) assessed as residual activity at 1 uM relative to control
[14] = biological target: Serine/threonine-protein kinase Nek6 (Homo sapiens) (UniProt Q9HC98); experiment: Inhibition of recombinant NEK6 (unknown origin) assessed as residual activity at 1 uM relative to control
[15] = biological target: Dual specificity mitogen-activated protein kinase kinase 1 (Homo sapiens) (UniProt Q02750); experiment: Inhibition of recombinant MKK1 (unknown origin) assessed as residual activity at 1 uM relative to control
Chain of Dual specificity mitogen-activated protein kinase kinase 1 (Homo sapiens) (Q02750 whole entry): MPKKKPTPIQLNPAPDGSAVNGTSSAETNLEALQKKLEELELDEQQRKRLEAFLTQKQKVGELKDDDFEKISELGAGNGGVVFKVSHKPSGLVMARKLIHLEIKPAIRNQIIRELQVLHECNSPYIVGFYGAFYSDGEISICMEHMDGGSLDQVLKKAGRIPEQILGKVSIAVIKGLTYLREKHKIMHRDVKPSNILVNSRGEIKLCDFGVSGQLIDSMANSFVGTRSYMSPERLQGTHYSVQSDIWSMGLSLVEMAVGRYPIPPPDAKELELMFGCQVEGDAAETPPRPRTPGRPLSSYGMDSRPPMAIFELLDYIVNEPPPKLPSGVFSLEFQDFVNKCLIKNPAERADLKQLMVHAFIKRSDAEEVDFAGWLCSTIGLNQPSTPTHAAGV

[16] = biological target: Proto-oncogene tyrosine-protein kinase Src (Homo sapiens) (UniProt P12931); experiment: Inhibition of recombinant SRC (unknown origin) assessed as residual activity at 1 uM relative to control
[17] = biological target: Aurora kinase B (Homo sapiens) (UniProt Q96GD4); experiment: Inhibition of recombinant Aurora B (unknown origin) assessed as residual activity at 1 uM relative to control
[18] = biological target: Casein kinase II (Homo sapiens) (UniProt P67870+P68400+P19784); experiment: Inhibition of recombinant CK2 (unknown origin) assessed as residual activity at 1 uM relative to control; format: protein-complex assay
[19] = biological target: Myosin light chain kinase, smooth muscle (Homo sapiens) (UniProt Q15746); experiment: Inhibition of recombinant smMLCK (unknown origin) assessed as residual activity at 1 uM relative to control
[20] = biological target: Receptor-interacting serine/threonine-protein kinase 2 (Homo sapiens) (UniProt O43353); experiment: Inhibition of recombinant RIPK2 (unknown origin) assessed as residual activity at 1 uM relative to control
Chain of Receptor-interacting serine/threonine-protein kinase 2 (Homo sapiens) (O43353 whole entry): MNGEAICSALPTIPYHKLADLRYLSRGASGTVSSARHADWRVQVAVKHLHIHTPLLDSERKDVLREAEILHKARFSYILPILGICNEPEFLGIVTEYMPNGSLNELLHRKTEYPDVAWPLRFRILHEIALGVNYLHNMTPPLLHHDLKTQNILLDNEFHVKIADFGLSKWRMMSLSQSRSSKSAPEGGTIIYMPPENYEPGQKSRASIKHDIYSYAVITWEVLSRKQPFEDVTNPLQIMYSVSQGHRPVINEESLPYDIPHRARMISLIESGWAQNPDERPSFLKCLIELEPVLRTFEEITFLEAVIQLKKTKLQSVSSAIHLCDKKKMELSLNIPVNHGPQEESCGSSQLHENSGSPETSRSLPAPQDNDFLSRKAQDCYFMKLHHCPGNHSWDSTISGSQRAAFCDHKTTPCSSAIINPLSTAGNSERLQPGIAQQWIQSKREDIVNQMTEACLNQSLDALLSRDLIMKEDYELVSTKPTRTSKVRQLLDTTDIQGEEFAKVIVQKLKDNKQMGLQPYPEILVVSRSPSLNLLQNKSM

[21] = biological target: Protein kinase C alpha type (Homo sapiens) (UniProt P17252); experiment: Inhibition of recombinant PKCalpha (unknown origin) assessed as residual activity at 1 uM relative to control
[22] = biological target: Glycogen synthase kinase-3 beta (Homo sapiens) (UniProt P49841); experiment: Inhibition of recombinant GSK3beta (unknown origin) assessed as residual activity at 1 uM relative to control
[23] = biological target: Ribosomal protein S6 kinase beta-1 (Homo sapiens) (UniProt P23443); experiment: Inhibition of recombinant S6K1 (unknown origin) assessed as residual activity at 1 uM relative to control
Chain of Ribosomal protein S6 kinase beta-1 (Homo sapiens) (P23443 whole entry, looked up): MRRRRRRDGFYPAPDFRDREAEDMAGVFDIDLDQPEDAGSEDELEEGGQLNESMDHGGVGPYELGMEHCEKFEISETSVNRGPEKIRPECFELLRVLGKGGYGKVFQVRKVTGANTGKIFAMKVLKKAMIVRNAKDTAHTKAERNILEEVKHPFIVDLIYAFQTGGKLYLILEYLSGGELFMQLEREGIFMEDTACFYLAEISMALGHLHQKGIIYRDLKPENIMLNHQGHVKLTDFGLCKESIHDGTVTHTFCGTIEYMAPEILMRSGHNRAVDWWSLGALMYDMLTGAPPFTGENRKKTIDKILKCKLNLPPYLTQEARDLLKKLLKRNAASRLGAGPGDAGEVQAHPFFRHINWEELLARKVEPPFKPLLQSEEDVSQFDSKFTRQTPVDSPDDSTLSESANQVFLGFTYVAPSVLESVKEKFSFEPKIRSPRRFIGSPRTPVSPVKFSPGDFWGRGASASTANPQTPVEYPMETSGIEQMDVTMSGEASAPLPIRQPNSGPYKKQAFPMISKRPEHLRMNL

[24] = biological target: Serine/threonine-protein kinase 3 (Homo sapiens) (UniProt Q13188); experiment: Inhibition of recombinant MST2 (unknown origin) assessed as residual activity at 1 uM relative to control
[25] = biological target: Receptor tyrosine-protein kinase erbB-4 (Homo sapiens) (UniProt Q15303); experiment: Inhibition of recombinant HER4 (unknown origin) assessed as residual activity at 1 uM relative to control
[26] = biological target: 3-phosphoinositide-dependent protein kinase 1 (Homo sapiens) (UniProt O15530); experiment: Inhibition of recombinant PDK1 (unknown origin) assessed as residual activity at 1 uM relative to control
Chain of 3-phosphoinositide-dependent protein kinase 1 (Homo sapiens) (O15530 whole entry): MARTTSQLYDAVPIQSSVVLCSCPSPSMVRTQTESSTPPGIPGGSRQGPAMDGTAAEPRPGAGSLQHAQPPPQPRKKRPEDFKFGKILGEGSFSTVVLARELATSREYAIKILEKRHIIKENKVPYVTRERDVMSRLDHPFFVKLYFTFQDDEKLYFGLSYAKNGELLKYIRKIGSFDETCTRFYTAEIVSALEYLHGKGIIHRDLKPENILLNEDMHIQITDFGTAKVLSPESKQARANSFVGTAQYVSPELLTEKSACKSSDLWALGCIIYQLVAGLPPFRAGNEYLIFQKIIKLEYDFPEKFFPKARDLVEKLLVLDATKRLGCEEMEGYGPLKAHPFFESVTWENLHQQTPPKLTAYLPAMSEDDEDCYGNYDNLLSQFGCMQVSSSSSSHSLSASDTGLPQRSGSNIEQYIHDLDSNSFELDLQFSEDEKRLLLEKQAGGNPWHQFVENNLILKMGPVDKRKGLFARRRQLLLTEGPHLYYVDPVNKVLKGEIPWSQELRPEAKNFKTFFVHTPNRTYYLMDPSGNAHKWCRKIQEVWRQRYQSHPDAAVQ

[27] = biological target: Serine/threonine-protein kinase pim-1 (Homo sapiens) (UniProt P11309); experiment: Inhibition of recombinant PIM1 (unknown origin) assessed as residual activity at 1 uM relative to control
Chain of Serine/threonine-protein kinase pim-1 (Homo sapiens) (P11309 whole entry, looked up): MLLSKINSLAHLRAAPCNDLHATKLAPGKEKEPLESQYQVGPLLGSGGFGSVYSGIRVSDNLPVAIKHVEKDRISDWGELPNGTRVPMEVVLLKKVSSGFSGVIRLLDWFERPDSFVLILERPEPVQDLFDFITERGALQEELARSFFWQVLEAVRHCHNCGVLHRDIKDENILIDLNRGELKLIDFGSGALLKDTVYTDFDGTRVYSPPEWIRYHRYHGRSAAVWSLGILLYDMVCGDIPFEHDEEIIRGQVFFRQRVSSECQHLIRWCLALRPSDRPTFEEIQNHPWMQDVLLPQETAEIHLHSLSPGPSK

[28] = biological target: Serine/threonine-protein kinase N2 (Homo sapiens) (UniProt Q16513); experiment: Inhibition of recombinant PRK2 (unknown origin) assessed as residual activity at 1 uM relative to control
Chain of Serine/threonine-protein kinase N2 (Homo sapiens) (Q16513 whole entry, looked up): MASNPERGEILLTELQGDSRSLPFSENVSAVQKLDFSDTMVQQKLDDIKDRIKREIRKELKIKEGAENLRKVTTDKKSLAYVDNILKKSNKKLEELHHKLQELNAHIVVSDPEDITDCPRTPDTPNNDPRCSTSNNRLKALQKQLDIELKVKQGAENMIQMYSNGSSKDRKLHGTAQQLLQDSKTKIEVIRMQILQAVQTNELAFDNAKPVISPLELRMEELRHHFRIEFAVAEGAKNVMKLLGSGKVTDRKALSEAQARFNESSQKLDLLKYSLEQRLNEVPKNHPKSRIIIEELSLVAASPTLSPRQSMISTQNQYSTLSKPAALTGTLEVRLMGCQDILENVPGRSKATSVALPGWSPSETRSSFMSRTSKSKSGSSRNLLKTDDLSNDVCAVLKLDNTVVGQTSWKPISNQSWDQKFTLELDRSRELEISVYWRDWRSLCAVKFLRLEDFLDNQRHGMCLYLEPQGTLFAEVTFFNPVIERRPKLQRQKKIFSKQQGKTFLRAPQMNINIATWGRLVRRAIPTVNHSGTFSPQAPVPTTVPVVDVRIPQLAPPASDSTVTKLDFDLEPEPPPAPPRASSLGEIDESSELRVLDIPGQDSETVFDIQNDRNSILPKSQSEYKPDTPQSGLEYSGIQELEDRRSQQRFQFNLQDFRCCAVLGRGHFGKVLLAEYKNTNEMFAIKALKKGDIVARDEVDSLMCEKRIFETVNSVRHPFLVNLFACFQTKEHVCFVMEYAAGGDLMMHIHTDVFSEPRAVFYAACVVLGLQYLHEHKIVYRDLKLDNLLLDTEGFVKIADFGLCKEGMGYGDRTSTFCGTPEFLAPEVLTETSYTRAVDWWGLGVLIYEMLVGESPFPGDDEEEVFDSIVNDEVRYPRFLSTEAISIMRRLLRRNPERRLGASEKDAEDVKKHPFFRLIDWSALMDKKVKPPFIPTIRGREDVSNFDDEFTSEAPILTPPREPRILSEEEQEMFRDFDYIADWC

[29] = biological target: Homeodomain-interacting protein kinase 2 (Homo sapiens) (UniProt Q9H2X6); experiment: Inhibition of recombinant HIPK2 (unknown origin) assessed as residual activity at 1 uM relative to control
[30] = biological target: Tyrosine-protein kinase JAK2 (Homo sapiens) (UniProt O60674); experiment: Inhibition of recombinant JAK2 (unknown origin) assessed as residual activity at 1 uM relative to control
[31] = biological target: RAC-alpha serine/threonine-protein kinase (Homo sapiens) (UniProt P31749); experiment: Inhibition of recombinant PKBalpha (unknown origin) assessed as residual activity at 1 uM relative to control
Chain of RAC-alpha serine/threonine-protein kinase (Homo sapiens) (P31749 whole entry): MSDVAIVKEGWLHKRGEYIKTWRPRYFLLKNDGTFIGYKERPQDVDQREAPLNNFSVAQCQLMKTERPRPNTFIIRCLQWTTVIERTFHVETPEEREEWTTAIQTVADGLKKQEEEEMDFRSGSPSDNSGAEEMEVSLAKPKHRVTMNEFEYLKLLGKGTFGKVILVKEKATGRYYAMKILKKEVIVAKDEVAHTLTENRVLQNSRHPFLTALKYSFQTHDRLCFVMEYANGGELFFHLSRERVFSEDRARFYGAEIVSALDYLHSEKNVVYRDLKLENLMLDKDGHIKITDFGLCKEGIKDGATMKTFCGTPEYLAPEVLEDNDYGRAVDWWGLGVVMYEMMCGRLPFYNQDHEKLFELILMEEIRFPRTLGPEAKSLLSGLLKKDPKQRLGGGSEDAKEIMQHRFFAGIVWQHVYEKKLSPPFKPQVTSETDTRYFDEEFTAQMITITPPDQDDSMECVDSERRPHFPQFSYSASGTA

inhibition [1]: Active | IC50 [2]: 0.777 µM | Activity [4]: 68% | Activity [5]: 79% | inhibition [12]: Active | Activity [13]: 79% | Activity [14]: 85% | Activity [15]: 87% | Activity [16]: 88% | Activity [17]: 89% | Activity [18]: 89% | Activity [19]: 90% | Activity [20]: > 100% | Activity [21]: > 100% | Activity [22]: > 100% | Activity [23]: > 100% | Activity [24]: > 100% | Activity [25]: > 100% | Activity [26]: > 100% | Activity [27]: > 100% | Activity [28]: > 100% | Activity [29]: > 100% | Activity [30]: > 100% | Activity [31]: > 100%
Compound: CC(O)CNc1nc(NCc2ccc(-c3ccccn3)cc2)c2[nH]nc(C(C)C)c2n1 (stereo not drawn)
Activity (MCF7 [3]): Active | Activity (MCF7 [6]): Dose-dependent effect | IC50 (MCF7 [6]; MCF7, 72 h): 0.027 µM | IC50 [7]: 0.087 µM | Activity (HCT-116): Dose-dependent effect | Activity (MCF7 [8]): Active | Activity (MCF7 [9]): Active | Activity (G-361 [10]): Active | Activity (G-361 [11]): Active
